Reference: ChEMBL document CHEMBL1155493, “Synthesis of new cis-fused tetrahydrochromeno[4,3-b]quinolines and their antiproliferative activity studies against MDA-MB-231 and MCF-7 breast cancer cell lines” (Bioorg Med Chem Lett, 2010)

Key:
MCF7 = test: Antiproliferative activity against human MCF7 cells by MTT assay; assay type: functional, cell-based
Procedure, shortened: (§1)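 MTT read-out following an earlier published protocol; IC50 values reported, with tamoxifen as the reference compound.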

MDA-MB-231 = test: Antiproliferative activity against human MDA-MB-231 cells by MTT assay; assay type: functional, cell-based; procedure, shortened: as §1

| SMILES | IC50 (MCF7) | IC50 (MDA-MB-231) |
| --- | --- | --- |
| Cc1ccc2c(c1)C(C)(C)[C@H]1COc3ccc4c(=O)c(C)c(C)oc4c3[C@H]1N2 | 94.3 µM | > 100 µM |
| Cc1oc2c3c(ccc2c(=O)c1C)OC[C@H]1[C@@H]3Nc2ccccc2C1(C)C | > 100 µM | > 100 µM |
| Cc1oc2c3c(ccc2c(=O)c1-c1ccccc1)OC[C@H]1[C@@H]3Nc2ccccc2C1(C)C | > 100 µM | > 100 µM |
| COc1ccc2c(c1)C(C)(C)[C@H]1COc3ccc4c(=O)c(C)c(C)oc4c3[C@H]1N2 | > 100 µM | > 100 µM |
| Cc1oc2c3c(ccc2c(=O)c1C)OC[C@H]1[C@@H]3Nc2cc3ccccc3cc2C1(C)C | > 100 µM | > 100 µM |

Stronger by IC50 (MCF7), values ahead:

| IC50 (MCF7) | IC50 (MDA-MB-231) | SMILES |
| --- | --- | --- |
| 10.2 µM | > 100 µM | Cc1ccc2c(c1)C(C)(C)[C@H]1COc3ccc4c(=O)c(C)coc4c3[C@H]1N2 |
| 10 µM | > 100 µM | Cc1ccc2c(c1)C(C)(C)[C@H]1COc3ccc4c(=O)c(-c5ccccc5)c(C)oc4c3[C@H]1N2 |
| 9.6 µM | 93.8 µM | Cc1coc2c3c(ccc2c1=O)OC[C@H]1[C@@H]3Nc2ccccc2C1(C)C |
| 9 µM | 9.4 µM | Cc1coc2c3c(ccc2c1=O)OC[C@H]1[C@@H]3Nc2cc3ccccc3cc2C1(C)C |
| 1 µM | 0.66 µM | CC/C(=C(\c1ccccc1)c1ccc(OCCN(C)C)cc1)c1ccccc1 [TAMOXIFEN] |
